# Assay outcomes as filed in PubChem BioAssay.
# The list is not random: actives were taken first. Their share in the collection is about 3.1%.
# Cneo AK release: causes C. neoformans cell lysis; adenylate kinase release luminescence, 4 h; normalised: neutral wells 0, clomiphene wells 100; lysis activity, % at 15 µM; 0.2% of 360,000 active;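 active = mean lysis activity across replicates of at least 80%, whatever share of replicates individually reach that level; inactive = mean lysis activity below 80%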
#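 Test system: log-phase Cryptococcus neoformans yeast cells; Quantity: yeast cell density of 5 × 10^6 cells/mL; Buffer or medium: YPD; Doses: single compound concentration per well; Timing: 4 h at 37 °C static, read 1 h later; Measured by: AK luminescence; Read-out basis: lysis from increased AK signal; Control set: Clomiphene as positive control.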
# CFTR F508del cor: CFTR F508del correction in bronchial cells; 0.36% of 350,000 active; CFBE cells, YFP halide quenching; stimulated with forskolin plus potentiator P3; % fluorescence drop versus neutral controls; AID 720511; activity (quench increase), % at 7.58 µM;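 active = mean added fluorescence quench of at least 8% versus neutral control, with both replicates also reaching 8%; inconclusive = only one of the mean or replicate conditions met; inactive = mean below 8% and not both replicates reaching 8%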;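 also: cells transiently co-express mutant CFTR-F508del with the halide-sensitive YFP; corrector assay measuring rescue of mutant channel to the surface after 24 h compound exposure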
# Ecoli rRNA inh: inhibitors of bacterial rRNA selective over humanized ribosomes | E. coli WT GFP vs humanized-ribosome RFP mutants, fluorescence, 24 h; stronger effect = lower value; DMSO median 0, no signal -100 | GFP signal change (wild-type ribosome), % (test concentration not listed) | 1.6% of 350,000 active;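 active = significant combined selectivity score with lowered wild-type GFP, culture density cut under 30%, mutant RFP and density less affected; inactive = any of these conditions unmet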
# INS-1E GSIS act: primary screen for activators of insulin secretion dependent on glucose, INS-1E cells, GLuc reporter luminescence; INS-1E GLuc reporter insulin secretion, 2-3 h; activation, % at 16.6 µM; 0.61% of 370,000 active; AID 743287;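 active = lowest replicate activation of at least 40%, so every replicate reaches that level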
# miR122 inh: blocks miR-122 activity in Huh7 sensor cells. Huh7 miR-122 Renilla luciferase sensor, 48 h; neutral wells = 0, positive control = 100. 0.3% of 340,000 active. AID 602342. activation (reporter increase), % at 12.5 µM;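 active = mean replicate activation score at least 90 and every replicate individually at or above 90; inconclusive = only one of the two criteria met; inactive = neither criterion met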;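 also: higher luciferase means less miR-122 activity so hits act as miR-122 inhibitors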
# HIV Env fusion: HIV envelope-mediated fusion inhibition | HeLa-JRFL Env/CEM21 cell fusion, luciferase | inhibition, % at 12.3 µM | 1.1% of 360,000 active;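 active = mean replicate inhibition score of at least 50 and every replicate individually at or above 50; inconclusive = only one of the two criteria met; inactive = mean below 50 and not all replicates reaching 50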
# AID977621: wild-type E. coli growth inhibition versus H69 humanized strain – H69 mutant RFP, wild-type GFP, cherry-pick, dose response; shares compounds with Ecoli rRNA inh; fluorescence, 24 h; activity change, negative = inhibition at 50 µM; 1,900 tested, under 10 active;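 active = Wild-type ribosome reporter drop at least double the humanized mutant ribosome reporter drop, growth loss under a set limit; inconclusive = no clear call, values can overlap the other calls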;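 also: wild-type GFP and H69 mutant RFP strains grown together 50/50 in each well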
# AID977628: growth of wild-type and h24-humanized E. coli strains – h24 mutant RFP vs wild-type GFP, cherry-pick, dose response; shares compounds with Ecoli rRNA inh; 1,900 tested, under 10 active; activity change, negative = inhibition at 50 µM; E. coli WT GFP strain growth, fluorescence, 24 h; AID 977628;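 active = compound lowering the normal-ribosome reporter at least twice as much as the humanized-ribosome reporter, growth loss under a set limit; inconclusive = no clear call, values can overlap the other calls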;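 also: wild-type GFP and h24 humanized RFP strains co-cultured 1 to 1 per well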
# Numbers stand for hits; – = inactive; ? = inconclusive; · = no result shown.
SMILES,Cneo AK release,CFTR F508del cor,Ecoli rRNA inh,INS-1E GSIS act,miR122 inh,HIV Env fusion,AID977621,AID977628
CN(C)CC(=O)N1CC2(C1)[C@H](c1ccccc1)[C@H](CO)N2C(=O)C1CCC1,·,–,–,–,·,–,·,·
CCc1cc2c(=O)n(Cc3ccccc3)c(SC3CCOC3=O)nc2s1 (centres undefined),–,–,-23.5,–,·,–,–,·
C[C@H]1CN([C@@H](C)CO)C(=O)c2cccc(NS(=O)(=O)c3ccc(Cl)cc3)c2O[C@@H]1CN(C)S(=O)(=O)c1ccc(F)cc1,–,–,–,–,–,–,·,·
CN(CCOc1ccccc1)S(=O)(=O)c1ccccc1C#N,–,–,-22,–,–,–,–,–
COC(=O)c1cn(-c2cccc(N)c2)nn1,–,–,·,·,·,–,·,·
CCOc1ccc2oc(C(=O)NC3CCN(Cc4ccccc4)CC3)c(C)c2c1,–,–,-23,–,–,–,–,·
CC(=O)Oc1c(Cl)cc(N(C(C)=O)S(=O)(=O)c2ccccc2)c2ccccc12,–,–,-37,–,–,–,?,·
CCN(CC)S(=O)(=O)c1cccc(NC(=O)CNc2cccc(S(=O)(=O)N3CCCC3)c2)c1,–,–,-23.1,–,–,·,–,·
CC1CCC(C(C)C)C(OCC(O)CN2CCCC(C)C2)C1 (centres undefined),·,–,-22,–,·,–,–,?
CSc1ccccc1NC(=O)CN(c1cccc(C)c1)S(C)(=O)=O,·,–,-20,–,–,·,–,·
CC(=O)Nc1cccc(Nc2nc(-c3ccccc3)nc3ccccc23)c1,·,–,-22,–,·,–,·,?
Cc1cccc(OCc2nc(C#N)c(N3CCCC3)o2)c1,·,–,-25,–,·,–,–,–
CN(C)c1ncnc2c1ncn2-c1ccccc1,–,–,–,–,–,–,·,·
COc1ccc(S(=O)(=O)Nc2ccc3c(c2)C(=O)N([C@@H](C)CO)C[C@@H](C)[C@H](CN(C)Cc2ccc4c(c2)OCO4)OCCCC[C@@H](C)O3)cc1,–,–,–,–,–,–,·,·
CC(C)(C)N/N=C1\CC(c2ccccc2)Oc2ccccc21 (centres undefined),·,·,·,–,·,–,·,·
CSc1nc2ccc(NS(=O)(=O)c3ccc([N+](=O)[O-])cc3)cc2s1,–,–,-22,–,–,–,–,–
O=C(N[C@H](Cc1ccccc1)C(=O)N1CCN(Cc2ccccn2)CC1)[C@H]1O[C@@H](n2ccc(=O)[nH]c2=O)[C@H](O)[C@@H]1O,·,–,–,–,·,?,·,·
CNC[C@H]1Oc2ccc(NC(=O)Nc3ccc4c(c3)OCO4)cc2CC(=O)N([C@@H](C)CO)C[C@H]1C,·,–,–,–,–,–,·,·
CCN(Cc1ccccc1)C(=O)COC(=O)c1cc(Cl)nc(Cl)c1,·,–,-35,–,·,–,–,–
Cc1ccc(-n2c(SCc3ccc(C#N)cc3)nnc2-c2ccccn2)cc1,–,·,·,·,–,–,·,·
CC(C)(C)c1cc(-c2n[nH]c(=S)n2-c2ccc(Cl)cc2)n[nH]1,·,–,-31,·,·,–,?,·
CC(=O)CSc1ccc(-c2nc3ccccc3[nH]2)cn1,–,–,-24,–,·,–,–,–
CC(C)(C)C1CCC(OC(=O)C[N+]2(C)CCCCC2)CC1 (centres undefined),·,–,-17.4,–,·,–,–,–
CN(C)CC(=O)N[C@@H]1C=C[C@H](CC(=O)NCCN2CCCCC2)O[C@@H]1CO,–,–,–,–,·,–,·,·
CCOc1ccccc1N1CC(C(=O)Nc2cccc(S(=O)(=O)N3CCCCC3)c2)CC1=O (centres undefined),–,–,-20.5,–,–,–,–,?
SMILES,Cneo AK release,CFTR F508del cor,Ecoli rRNA inh,INS-1E GSIS act,miR122 inh,HIV Env fusion,AID977621,AID977628
CCn1c(O)c(/C=C2\C=NN=C2c2ccccc2)sc1=S,·,–,–,–,·,–,·,·
Cc1ccc(S(=O)(=O)N(C)C[C@H]2Oc3ccc(NS(C)(=O)=O)cc3C(=O)N([C@H](C)CO)C[C@@H]2C)cc1,–,–,–,–,–,–,·,·
O=C(C[C@@H]1C[C@H]2c3cc(NC(=O)C4CCOCC4)ccc3O[C@H]2[C@H](CO)O1)NCc1ccc(Oc2ccccc2)cc1,–,–,–,–,–,–,·,·
Cc1cc(C2=NNC(=NC3CC3)SC2)c(C)n1Cc1ccco1,·,·,·,–,·,–,·,·
C[C@@H]1CN([C@@H](C)CO)C(=O)c2cccc(NC(=O)C3CCCCC3)c2O[C@@H]1CN(C)C,–,–,–,–,–,–,·,·
CCCNC(=O)N1C[C@H]2[C@@H](c3ccccc31)[C@H](CO)N2C(=O)NCCC,–,–,–,–,–,·,·,·
O=C(C[C@@H]1C=C[C@@H](NC(=O)CC2CC2)[C@H](CO)O1)NCC(F)(F)F,–,–,–,–,·,·,·,·
O=C(CC1SC(=O)N(Cc2ccccc2Cl)C1=O)Nc1nccs1 (centres undefined),–,–,-22,–,–,–,–,–
CCCC(=O)Nc1ccc2c(c1)OC[C@@H](C)N(Cc1cccc(F)c1)C[C@H](C)[C@H](OC)CN(C)C2=O,–,–,–,–,·,·,·,·
COc1ccc(C2CC(=O)CCN2S(=O)(=O)c2ccc(C)cc2)cc1 (centres undefined),–,–,-21.8,–,–,–,–,?
CC1CCC2(CC1)SCC(=O)N2c1ccc(F)cc1 (centres undefined),·,–,-19,–,·,–,–,–
COc1cc2c(cc1OC)C1(C)N(CC2)C(C(C)=O)=NN1c1ccc(Cl)cc1 (centres undefined),–,–,-17,–,–,–,–,·
O=C(O)c1cc(-c2ccc(-c3ccc(F)cc3)o2)nc2ccccc12,–,–,-38,–,–,–,–,·
CCn1c(CNC(=O)c2ccccc2F)cc2cc(C)ccc21,–,–,-20,–,·,–,?,·
Brc1ccccc1Cn1c(-c2cncs2)nc2ccccc21,–,–,-9.4,·,–,–,–,–
Cc1ccccc1OCc1nc2ccccc2n1C,–,–,-27,–,–,–,·,–
COc1ccc2c3c(n(C)c2c1)[C@H](CO)N(CC1CCOCC1)CC31CN(C(C)=O)C1,·,·,–,–,·,·,·,·
CC[C@@H]1CC=CC[C@@H](C)Oc2ccccc2C(=O)N(C)[C@H](C(C)C)C(=O)N1 (mixture of isomers),·,·,–,–,·,·,·,·
CS(=O)(=O)Nc1ccc2c(c1)[C@H]1C[C@H](CC(=O)NCc3ccc(-c4ccccc4)cc3)O[C@@H](CO)[C@H]1O2,–,–,–,–,–,·,·,·
